# The source made the active and inactive calls. The calls are words filed in the database; no cut-off is given here.
# Experiments:
# Leishmania mexicana [1] = assay: Antimicrobial activity against Leishmania mexicana MHOM/BZ/61/M379 after 24 hrs by haemocytometry; format: functional; details: MHOM/BZ/61/M379, 24 h
# Trypanosoma cruzi [2] = assay: Antimicrobial activity against bloodstream trypomastigote stage of Trypanosoma cruzi NINOA after 24 hrs by Brener method; format: functional
# [3] = Antioxidant activity assessed as inhibition of ABTS free radical scavenging activity after 10 mins by spectrophotometry relative to control; format: physicochemical
# Method in brief: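 ABTS (7 mM) and potassium persulfate (2.45 mM), final concentrations in water, mixed and kept in the dark at room temperature for 16 h to form ABTS radical cation. Diluted in water to A734 of 1.00. Compounds or Trolox standards added (final 0–20). Absorbance read 10 min after mixing. IC50 is 50% radical scavenging, relative uncertainty under five percent.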
# [4] = Cytotoxicity against African green monkey Vero cells after 24 hrs by MTT assay; format: cell-based; details: chlorocebus sabaeus
# Method in brief: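 Confluent Vero cells were trypsinized and resuspended in MEM with 10% FBS, seeded in 96-well plates and held 24 h at 37 °C, 5% CO2. Compounds at various concentrations were added (DMSO control) for 24 h. MTT was added for 2 h, then SDS-HCl overnight at 24 °C. A540 was read and viability taken relative to control cells. Triplicate; CC50 derived.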
# Plasmodium berghei [5] = assay: Antiplasmodial activity against Plasmodium berghei infected in CD1 mouse assessed as survival time at 50 mg/kg, po administered for 4 days measured on day 4 relative to vehicle-treated control; format: functional
# Method in brief: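 P. berghei ANKA was passaged by ip injection of 0.2 mL saline-diluted blood from donor mice at about 30% parasitaemia until the infection was stable. In a 4-day suppression test, mice received 50 mg/kg orally every 24 h on days 0–4 post-inoculation (n = 5, in duplicate), with 0.2 mL Arabic gum orally as control. Survival time was recorded against untreated mice, and mice without parasitaemia on day 30 counted as cured.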
# Plasmodium berghei [6] = assay: Antiplasmodial activity against Plasmodium berghei infected in CD1 mouse assessed as reduction in parasitemia at 50 mg/kg, po administered for 4 days measured on day 4 relative to vehicle-treated control; format: functional; set-up: scale not given: the % may be the effect or the level left
# Method in brief: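 P. berghei ANKA was passaged ip (0.2 mL saline-diluted blood) through groups of female CD1 mice until infection stabilized. Four-day suppression test: oral 50 mg/kg every 24 h on days 0–4 post-inoculation (n = 5, in duplicate). Vehicle control was 0.2 mL gum arabic orally. Parasitemia was read from tail blood on day 4 and inhibition calculated against the control group. Survival time was also recorded.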
# Trypanosoma cruzi [7] = assay: Antimicrobial activity against bloodstream trypomastigote stage of Trypanosoma cruzi INC-5 after 24 hrs by Brener method; format: functional; details: INC-5, 24 h
# Leishmania mexicana [8] = assay: Inhibition of DHFR in promastigote stage of Leishmania mexicana at 3 to 8 uM after 24 hrs in presence of folinic acid/folic acid/ferulic acid
# Method in brief: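 L. mexicana MHOM/BZ/61/M379 promastigotes, 10^6 in log phase, were incubated with folinic acid, folic acid or ferulic acid at 20, 40, 60, 80 or 100. Cells were washed, resuspended in PBS and held 1 h at room temperature, then pelleted and resuspended in culture medium in 24-well plates. Compound was added and plates incubated 24 h. Percentage of living parasites was determined.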
# Leishmania mexicana [9] = details: MHOM/BZ/61/M379
Molecule,LC50 (Leishmania mexicana [1]) [µM],LC50 (Trypanosoma cruzi [2]) [µM],IC50 [3] [µM],CC50 at 24 h [4] [µM],Survival (Plasmodium berghei [5]) [days],Activity (Plasmodium berghei [6]) [%],LC50 (Trypanosoma cruzi [7]) [µM],inhibition (Leishmania mexicana [8]),LC50 (Leishmania mexicana [9]) [µM]
Nc1nc(N)c2cc(NCc3ccc4c(c3)OCCO4)ccc2n1,22.4,66.5,6.29,> 200,11,44.2,72.5,–,–
CCc1nc(N)nc(N)c1-c1ccc(Cl)cc1 [PYRIMETHAMINE],–,–,–,122,>23,100,–,–,–
CC1CS(=O)(=O)CCN1/N=C/c1ccc([N+](=O)[O-])o1 (stereo not drawn) [NIFURTIMOX],–,–,–,163,–,–,–,–,–
CCN(CC)CCCC(C)Nc1ccnc2cc(Cl)ccc12 (stereo not drawn) [CHLOROQUINE],–,–,–,–,>23,100,–,–,–
O=C1O[C@H]([C@@H](O)CO)C(O)=C1O [ASCORBIC ACID],–,–,11.2,–,–,–,–,–,–
Cc1c(C)c2c(c(C)c1O)CCC(C)(C(=O)O)O2 (stereo not drawn) [TROLOX],–,–,10.9,–,–,–,–,–,–
COc1ccc(CNc2ccc3nc(N)nc(N)c3c2)cc1,14.6,32.7,5.72,147,18,98.5,155,–,–
Nc1nc(N)c2cc(NCc3ccc(OC(F)(F)F)cc3)ccc2n1,8.08,20.6,4.75,182,17,99.9,46.1,Active,–
VITAMIN E,–,–,14.8,–,–,–,–,–,–
"Nc1ccc2nc(N)nc(N)c2c1 [QUINAZOLINE-2,4,6-TRIAMINE]",–,–,6.78,–,–,–,–,–,–
COc1ccc(CN(Cc2ccc(OC)cc2)c2ccc3nc(N)nc(N)c3c2)cc1,23.1,62.6,114,> 200,7,0,46.5,–,–
CCN(Cc1ccc(OC(F)(F)F)cc1)c1ccc2nc(N)nc(N)c2c1,3.06,6.28,7.36,> 200,>23,100,43.8,Active,–
CN(C)CCCOc1ccc(CNc2ccc3nc(N)nc(N)c3c2)cc1,65.4,288,6.38,> 200,12,53.2,184,–,–
MEGLUMINE ANTIMONATE,–,–,–,–,–,–,–,–,183
O=C(Cn1ccnc1[N+](=O)[O-])NCc1ccccc1 [BENZNIDAZOLE],–,780,–,–,–,–,690,–,–
COc1ccc(CNc2ccc3nc(NC(C)=O)nc(NC(C)=O)c3c2)cc1,250,197,7.04,156,6,89.3,509,–,–
COc1ccc(CN(Cc2ccc(OC(F)(F)F)cc2)c2ccc3nc(N)nc(N)c3c2)cc1,8,17.8,24.5,> 200,21,95.2,40.7,–,–
Nc1nc(N)c2cc(N(Cc3ccc(OC(F)(F)F)cc3)Cc3ccc(OC(F)(F)F)cc3)ccc2n1,4.93,35,33.9,> 200,14,21,29.2,–,–
